PolyA inhibitor – polyadenylation inhibitors in yeast reporter cells, primary screen, luminescence, S. cerevisiae; S. cerevisiae SKY197-pL101 polyadenylation reporter, beta-gal luminescence; efflux-impaired pdr1/pdr3 knockout yeast; score 100 = 6 SD above DMSO; activity score, % at 12 µM; actives 0.02% (n = 300,000); AID 1875, 2009;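 active means lowest replicate activity score at least 50, where 100 means six control SD above control mean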;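 further: yeast exposed to compound for 9 h at 30 °C; higher score means more reporter readthrough which indicates perturbed polyadenylation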
Pemphigus Ab inh – inhibitors of pemphigus antibody binding to DSG3, primary screen, biochemical, bead-based, flow cytometry, scFv-GFP; actives 0.48% (n = 310,000); AID 588358, 2011; DSG3-coupled beads, scFv-anti-DSG3-GFP binding; hits give low values; Desmoglein-3 (Homo sapiens), P32926; binding (percent of control), % at 10 µM;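 active means binding more than 3 SD below its plate's average and above zero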;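 further: hits lower antibody fragment binding to DSG3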
NLRP3 yeast inh – NALP3 inflammasome inhibitors in reconstituted yeast, primary screen, luminescence, uHTS; Yeast reconstituted NLRP3/ASC/caspase-1, beta-gal luminescence, 24 h; inhibition, % at 10 µM; actives 0.39% (n = 330,000);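 active means inhibition of 50% or more; inactive means inhibition below 50%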;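 further: plate controls were induced DMSO wells for no effect and uninduced yeast grown without galactose for full effect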
NALP1 inh – NALP1 inflammasome inhibitors in reconstituted yeast, colorimetric, S. cerevisiae, triplicate retest; AID 2071, 2009; actives 0.61% (n = 280,000); S. cerevisiae NALP1/ASC/caspase-1 growth, X-gal OD620, 72 h; inhibition, % at 10 µM; in the data active means inhibition mostly above about 24%, no sharp cut-off; inactive means mostly below about 32%
ALR inh – inhibitors of human ALR sulfhydryl oxidase, primary screen, biochemical, H2O2 detection, HRP-luminol luminescence, single point | FAD-linked sulfhydryl oxidase ALR (Homo sapiens), P55789 | purified ALR, DTT oxidation | inhibition, % (test concentration not listed) | actives 3.8% (n = 290,000);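 active means mean replicate inhibition above about 79%, with every replicate also reaching it, limit read from the data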
Target sequence (P55789 whole entry, looked up): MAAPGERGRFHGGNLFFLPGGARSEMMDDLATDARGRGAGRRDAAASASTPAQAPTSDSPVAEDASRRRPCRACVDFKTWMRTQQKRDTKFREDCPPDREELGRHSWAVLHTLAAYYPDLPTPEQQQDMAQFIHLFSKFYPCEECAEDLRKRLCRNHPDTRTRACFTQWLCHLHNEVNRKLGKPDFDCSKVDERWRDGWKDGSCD
Arr AP2 block – inhibitors of beta-arrestin/AP2 binding, primary screen, biochemical, GPCR trafficking, flow cytometry; beta-arrestin 1 C-terminal peptide binding to AP2 beta2-adaptin appendage (human); FITC-arrestin peptide / GST-AP2 beads; AP2 beta2 appendage carries R879A mutation; inhibition, % at 10 µM; actives 0.31% (n = 340,000); AID 504490, 2011;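 active means inhibition above a set limit, near 3 SD of compounds lacking own fluorescence, cut at about 54% in these data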;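 further: plate controls were DMSO wells for no effect and 5 µM unlabelled arrestin peptide for full effect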
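System: GST-AP2 R879A glutathione beads | Also added: FITC-arrestin peptide, 50 nM | Times: 12 min plus 1 h, RT | Signal: Bead flow cytometry, FITC channel | Buffer or medium: PBS with 0.05% Tween 20 and 0.1% BSA | Read-out basis: Percent drop in bead-associated FITC signal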
NALP3 yeast conf – NALP3 inhibitors retested in yeast, confirmation, luminescence, single concentration; actives 81% (n = 1,300); yeast expressing human NALP3; shares compounds with NLRP3 yeast inh; AID 435006, 2010; inhibition, % at 10 µM; in the data active means inhibition above about 48%
Casp1-ASC yeast – CASP1-PYCARD signaling inhibition in yeast, confirmatory test, counterassay for NLRP3 inhibitor program, one-dose | shares compounds with NLRP3 yeast inh | yeast expressing Caspase-1-ASC, luminescence counter screen | inhibition, % at 10 µM | actives 66% (n = 1,000) | AID 488784, 2010
NALP3 retest – NALP3 inhibitors in yeast, repeat test, confirmation, luminescence, single concentration, retest; inhibition, % at 10 µM; yeast expressing human NALP3, luminescence read-out; shares compounds with NLRP3 yeast inh; actives 53% (n = 1,000)
Numbers without * were called inactive; i = inactive; ? = inconclusive; · = no result shown. This is a sample that favours compounds with a hit; in the whole collection about 4.6% have one here. Unless noted, no stated cut-off is given here; in the data, active means inhibition above about 50%; inactive means the rest.

SMILES	PolyA inhibitor	Pemphigus Ab inh	NLRP3 yeast inh	NALP1 inh	ALR inh	Arr AP2 block	NALP3 yeast conf	Casp1-ASC yeast	NALP3 retest
C/C(CC(=O)NCc1ccco1)=N\NC(=O)c1ccc([N+](=O)[O-])cc1Cl	-17.9	108.4	10.8	6.2	·	11.6	·	·	·
O=C(c1cccs1)c1coc2ccc(O)cc12	28.7	97.8	66.8*	-0.2	0.7	0.5	86.2*	87.0*	76.5*
Cc1ccc(/C=N/N(C)S(=O)(=O)c2ccc(C)cc2)cc1	-3.3	101.5	51.1*	2.3	-3.2	-1.8	58.1*	58.0*	33.1
Cc1c(C(=O)O)cccc1-n1c(C)cc(/C=C(/C#N)C(=O)NCc2ccccc2)c1C	2.0	·	25.1	2.9	29.2	27.6	·	·	·
Cc1cccc(C)c1N1CCN(C(=O)N2CCCCC2)CC1	-5.7	98.6	9.4	13.0	-4.4	7.3	·	·	·
Cc1nc(SCC(=O)NC2CCCC2)c2c(C)c(C)sc2n1	-15.1	104.2	54.4*	15.4	-6.2	0.8	56.4*	38.5	29.4
S=C(NCCSCc1ccc(Cl)c(Cl)c1)Nc1ccccc1	-14.8	110.4	61.5*	·	9.0	1.0	71.1*	58.2*	38.6
COCCN(C(=O)CSc1nc2ccccc2o1)c1c(N)n(Cc2ccccc2)c(=O)[nH]c1=O	·	106.6	-7.5	·	-3.6	9.6	·	·	·
CCN1/C(=C/C=C/c2oc3ccc(-c4ccccc4)cc3[n+]2CC)Oc2ccc(-c3ccccc3)cc21	-8.3	·	66.7*	51.2*	-9.8	i	67.7*	22.4	43.2
Cc1cc(Cl)ccc1OC(C)C(=O)Nc1cnn(CCCC(=O)O)c1 (stereo unspecified)	1.1	·	0.4	-10.3	2.2	27.8	·	·	·
CNC(=O)c1ccc2cc(OC)c(OC)cc2c1	·	101.6	·	·	·	·	·	·	·
Cc1ccc(S(=O)(=O)/C=C2\NC(=O)CS2)cc1	8.8	95.2	10.6	25.1	11.8	-2.7	·	·	·
CC(C)(C)c1ccc(C(=O)N/N=C/c2cccc(Cl)c2)cc1	21.1	95.0	54.2*	27.1	-2.3	-7.7	70.7*	54.5*	40.8
CCC(=O)N1CCN(CCN=CC2=C(O)CC(c3cccs3)CC2=O)CC1 (stereo unspecified)	-14.3	93.3	55.7*	-3.9	-1.9	25.1	55.9*	44.9	44.6
O=C(N/N=C/c1ccccc1)c1c(O)c2ccccc2[nH]c1=O	?	101.1	55.2*	7.0	-7.0	8.8	65.4*	·	·
Brc1ccc(-c2cn3c(n2)SCC3)cc1	-10.7	85.1	59.0*	14.7	9.4	40.2	63.7*	62.8*	61.2*
COc1ccccc1-c1nnc2sc(-c3cc4ccccc4o3)nn12	-23.5	105.2	59.3*	7.3	-5.4	-0.5	70.2*	·	·
CCCNC(=O)c1cc2cc([N+](=O)[O-])ccc2s1	15.9	99.3	52.4*	13.6	-4.5	13.7	41.0	44.1	37.7
CN1CCN(C(=O)c2cc(COc3c(F)cccc3F)on2)CC1c1ccccc1 (stereo unspecified)	-113.9	146.9	84.1*	10.8	-1.4	12.3	87.6*	85.0*	84.3*
CC1(C)CC(=O)C=C(c2cccc(Cl)c2O)C1	·	99.7	71.0*	·	96.0*	-0.7	64.7*	75.3*	61.6*
COc1ccc(-c2nc3ccccn3c2NCc2ccc3c(c2)OCO3)cc1	-1.8	·	15.7	-0.2	?	-2.5	·	·	·
